≈ marks a conversion by molar mass, not a printed value.
What was measured:
RXF 393 = experiment: Growth inhibition of human RXF393 cells; type: functional
Method in brief: (§1)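 Values come from the NCI in vitro disease-oriented human tumor cell screen. GI50 is the concentration giving 50% growth inhibition of tumor cells; pGI50 is its −log molar form.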

CAKI-1 = experiment: Growth inhibition of human Caki1 cells; type: functional
[1] = Cytotoxicity against human LXFL 1121L cells after 4 days by modified propidium iodide staining-based fluorescence assay; type: functional, cell-based; conditions: 96 h
Method in brief: (§2)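 Cells cultured in RPMI 1640 with 10% fetal calf serum and 0.1 mg/mL gentamicin at 37 °C, 5% CO2. Cells from exponential cultures were trypsinized and plated at 4.000-20.000 cells/well by line. After 24 h recovery, compounds were added at five log-spaced concentrations (highest 100 μg/mL) for 4 days. Proliferation was read as DNA content with aqueous propidium iodide (7 μg/ml), fluorescence ex 530/em 620 nm. Points were run in triplicate.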

A549 = experiment: Growth inhibition of human A549 cells; type: functional
NCI/ADR-RES = experiment: Growth inhibition of human NCI/ADR-RES cells; type: functional; method in brief: as §1
HOP-92 = experiment: Growth inhibition of human HOP92 cells; type: functional
CCRF-CEM = experiment: Growth inhibition of human CCRF-CEM cells; type: functional
NCI-H23 = experiment: Growth inhibition of human NCI-H23 cells; type: functional; method in brief: as §1
[2] = Cytotoxicity against human MEXF 520L cells after 4 days by modified propidium iodide staining-based fluorescence assay; type: functional, cell-based; conditions: 96 h; method in brief: as §2
[3] = Cytotoxicity against human LXFA 629L cells after 4 days by modified propidium iodide staining-based fluorescence assay; type: functional, cell-based; conditions: 96 h; method in brief: as §2
CWR22R = experiment: Cytotoxicity against human 22Rv1 cells after 4 days by modified propidium iodide staining-based fluorescence assay; type: functional, cell-based; conditions: 22Rv1, 96 h; method in brief: as §2
SK-MEL-28 = experiment: Growth inhibition of human SK-MEL-28 cells; type: functional; method in brief: as §1
NCI-H522 = experiment: Growth inhibition of human NCI-H522 cells; type: functional; method in brief: as §1
HCT-15 = experiment: Growth inhibition of human HCT15 cells; type: functional
OVCAR-3 [4] = experiment: Growth inhibition of human OVCAR-3 cells; type: functional; method in brief: as §1
ACHN = experiment: Growth inhibition of human ACHN cells; type: functional
LNCaP = experiment: Cytotoxicity against human LNCAP cells after 4 days by modified propidium iodide staining-based fluorescence assay; type: functional, cell-based; conditions: 96 h; method in brief: as §2
MDA-MB-231 = experiment: Growth inhibition of human MDA-MB-231 cells; type: functional; method in brief: as §1
OVCAR-3 [5] = experiment: Cytotoxicity against human OVCAR-3 cells after 4 days by modified propidium iodide staining-based fluorescence assay; type: functional, cell-based; conditions: OVCAR-3, 96 h; method in brief: as §2
OVCAR-8 = experiment: Growth inhibition of human OVCAR8 cells; type: functional; method in brief: as §1
[6] = Cytotoxicity against human 1657L cells after 4 days by modified propidium iodide staining-based fluorescence assay; type: functional, cell-based; conditions: 96 h; method in brief: as §2
SF-268 = experiment: Cytotoxicity against human SF268 cells after 4 days by modified propidium iodide staining-based fluorescence assay; type: functional, cell-based; conditions: SF-268, 96 h; method in brief: as §2
IGROV-1 = experiment: Growth inhibition of human IGROV1 cells; type: functional
UACC-62 = experiment: Growth inhibition of human UACC62 cells; type: functional; method in brief: as §1
[7] = Cytotoxicity against human BXF 1218L cells after 4 days by modified propidium iodide staining-based fluorescence assay; type: functional, cell-based; conditions: 96 h; method in brief: as §2
T47D = experiment: Growth inhibition of human T47D cells; type: functional; method in brief: as §1
KM12 = experiment: Growth inhibition of human KM12 cells; type: functional
NCI-H322M = experiment: Growth inhibition of human NCI-H322M cells; type: functional; method in brief: as §1
Malme-3M = experiment: Growth inhibition of human MALME-3M cells; type: functional; method in brief: as §1
NCI-H460 = experiment: Cytotoxicity against human H460 cells after 4 days by modified propidium iodide staining-based fluorescence assay; type: functional, cell-based; conditions: NCI-H460, 96 h; method in brief: as §2
[8] = Cytotoxicity against human LXFA 526L cells after 4 days by modified propidium iodide staining-based fluorescence assay; type: functional, cell-based; conditions: 96 h; method in brief: as §2
[9] = Cytotoxicity against human UXF 1138L cells after 4 days by modified propidium iodide staining-based fluorescence assay; type: functional, cell-based; conditions: 96 h; method in brief: as §2
EKVX = experiment: Growth inhibition of human EKVX cells; type: functional
[10] = Cytotoxicity against human 899L cells after 4 days by modified propidium iodide staining-based fluorescence assay; type: functional, cell-based; conditions: 96 h; method in brief: as §2
K562 = experiment: Growth inhibition of human K562 cells; type: functional
UO-31 = experiment: Growth inhibition of human UO31 cells; type: functional; method in brief: as §1
HT-29 = experiment: Cytotoxicity against human HT-29 cells after 4 days by modified propidium iodide staining-based fluorescence assay; type: functional, cell-based; conditions: HT-29, 96 h; method in brief: as §2
SNB-19 = experiment: Growth inhibition of human SNB19 cells; type: functional; method in brief: as §1
SK-MEL-2 = experiment: Growth inhibition of human SK-MEL-2 cells; type: functional; method in brief: as §1
COLO 205 = experiment: Growth inhibition of human COLO205 cells; type: functional
OVCAR-4 = experiment: Growth inhibition of human OVCAR4 cells; type: functional; method in brief: as §1
UACC-257 = experiment: Growth inhibition of human UACC257 cells; type: functional; method in brief: as §1

Question: What does the source list for `COc1ccc2c(c1)c(-c1ccc(-c3cn(C)c4ccc(OC)cc34)o1)cn2C`?
Answer: GI50 (RXF 393): 10.4 µM; GI50 (CAKI-1): 17.1 µM; IC50 [1]: 43.4 µg/mL (≈ 112 µM); GI50 (A549): 18.4 µM; GI50 (NCI/ADR-RES): 2370 nM; GI50 (HOP-92): 1030 nM; GI50 (CCRF-CEM): 6.46 µM; GI50 (NCI-H23): 17.3 µM; IC50 [2]: 6.4 µg/mL (≈ 16.6 µM); IC50 [3]: 4.1 µg/mL (≈ 10.6 µM); IC50 (CWR22R): 33.7 µg/mL (≈ 87.2 µM); GI50 (SK-MEL-28): 14 µM; GI50 (NCI-H522): 3.42 µM; GI50 (HCT-15): 4.22 µM; GI50 (OVCAR-3 [4]): 8.51 µM; GI50 (ACHN): 3.74 µM; IC50 (LNCaP): 28.2 µg/mL (≈ 73 µM); GI50 (MDA-MB-231): 4.2 µM; IC50 (OVCAR-3 [5]): 4.2 µg/mL (≈ 10.9 µM); GI50 (OVCAR-8): 8.02 µM; IC50 [6]: > 100 µg/mL; IC50 (SF-268): 35.1 µg/mL (≈ 90.8 µM); GI50 (IGROV-1): 29.6 µM; GI50 (UACC-62): 3.81 µM; IC50 [7]: 15.7 µg/mL (≈ 40.6 µM); GI50 (T47D): 2720 nM; GI50 (KM12): 2730 nM; GI50 (NCI-H322M): > 100 µM; GI50 (Malme-3M): 52.8 µM; IC50 (NCI-H460): 22.2 µg/mL (≈ 57.4 µM); IC50 [8]: 5.8 µg/mL (≈ 15 µM); IC50 [9]: 13.7 µg/mL (≈ 35.5 µM); GI50 (EKVX): 5.48 µM; IC50 [10]: > 100 µg/mL; GI50 (K562): 2860 nM; GI50 (UO-31): 3.6 µM; IC50 (HT-29): > 100 µg/mL; GI50 (SNB-19): 29.8 µM; GI50 (SK-MEL-2): 2130 nM; GI50 (COLO 205): 5.13 µM; GI50 (OVCAR-4): 2060 nM; GI50 (UACC-257): 27 µM

— ChEMBL document CHEMBL1165947, “Synthesis and antitumor activity of 2,5-bis(3'-indolyl)-furans and 3,5-bis(3'-indolyl)-isoxazoles, nortopsentin analogues” (Bioorg Med Chem, 2010)
